Measured values published in ChEMBL document CHEMBL4052637, “Discovery and Characterization of R/S-N-3-Cyanophenyl-N'-(6-tert-butoxycarbonylamino-3,4-dihydro-2,2-dimethyl-2H-1-benzopyran-4-yl)urea, a New Histone Deacetylase Class III Inhibitor Exerting Antiproliferative Activity against Cancer Cell Lines” (J Med Chem, 2017).
Active and inactive are the calls of the source. The calls are words filed in the database; no cut-off is given here.

Key:
[1] = system: SF-539; test: Growth inhibition of human SF539 cells after 48 hrs by SRB assay; format: functional; settings: SF-539, 48 h
[2] = system: U-373MG ATCC; test: Cell cycle arrest in human U373 cells assessed as accumulation at G2/M phase at 2 uM after 24 to 48 hrs by propidium iodide staining-based flow cytometry; format: functional; settings: 7.5 uM, in the assay text read “at 7.5 uM” for “at 2 uM”
In short: (§1)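 Cells were exposed to compound at the IC50 for each line from the 72 h MTT assay, or to a reference HDAC inhibitor at 2 μM. Cell cycle distribution was analyzed after 24 and 48 h. Results are mean ± SD of three independent experiments, with p values against control cells.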

[3] = target: T1, NAD-dependent protein deacetylase sirtuin-1 (Homo sapiens) (UniProt Q96EB6); test: Inhibition of SIRT1 in human U373 cells assessed as increase of histone H4 acetylation after 8 hrs by Western blotting method; format: cell-based
T1 sequence (whole entry): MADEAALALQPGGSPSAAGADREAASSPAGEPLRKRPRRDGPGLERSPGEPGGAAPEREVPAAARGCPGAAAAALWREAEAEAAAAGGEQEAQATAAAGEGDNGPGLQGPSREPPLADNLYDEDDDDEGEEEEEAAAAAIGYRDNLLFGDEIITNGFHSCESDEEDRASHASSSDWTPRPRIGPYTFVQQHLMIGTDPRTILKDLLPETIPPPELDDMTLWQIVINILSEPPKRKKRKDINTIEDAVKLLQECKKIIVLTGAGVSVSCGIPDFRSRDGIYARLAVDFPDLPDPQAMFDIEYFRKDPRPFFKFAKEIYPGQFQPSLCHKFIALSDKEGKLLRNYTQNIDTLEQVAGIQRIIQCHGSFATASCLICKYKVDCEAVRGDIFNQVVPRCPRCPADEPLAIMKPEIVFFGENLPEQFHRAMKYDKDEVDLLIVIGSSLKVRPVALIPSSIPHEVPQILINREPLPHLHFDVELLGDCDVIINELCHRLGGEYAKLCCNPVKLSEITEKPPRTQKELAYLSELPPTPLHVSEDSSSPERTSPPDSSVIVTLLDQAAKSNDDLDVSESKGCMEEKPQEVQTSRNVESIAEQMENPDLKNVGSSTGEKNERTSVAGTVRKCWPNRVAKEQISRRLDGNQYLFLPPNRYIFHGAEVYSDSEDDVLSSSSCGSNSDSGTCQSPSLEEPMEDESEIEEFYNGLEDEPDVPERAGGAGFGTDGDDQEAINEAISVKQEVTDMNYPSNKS

[4] = system: M14; test: Growth inhibition of human M14 cells after 48 hrs by SRB assay; format: functional; settings: M14, 48 h
[5] = target: T1, NAD-dependent protein deacetylase sirtuin-1 (Homo sapiens); test: Inhibition of SIRT1 in human U373 cells assessed as increase of histone H4 acetylation at 5 uM after 8 hrs by Western blotting method relative to control; format: cell-based
[6] = Potency index, ratio of AGK2 IC50 to test compound IC50 for human U373 cells; format: functional, U-373MG ATCC
[7] = system: UACC-257; test: Growth inhibition of human UACC257 cells after 48 hrs by SRB assay; format: functional; settings: UACC-257, 48 h
[8] = system: A2780; test: Antiproliferative activity against human A2780 cells after 72 hrs by MTT assay; format: functional, cell-based
In short: (§2)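 MTT assay: cells in RPMI 1640 with 10% heat-inactivated FCS at 37 °C and 5% CO2 were seeded 24 h before treatment. They were exposed 72 h to compound at 0.01–100 μM, with DMSO as solvent.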

[9] = system: RXF 393; test: Growth inhibition of human RXF393 cells after 48 hrs by SRB assay; format: functional; settings: RXF 393, 48 h
[10] = system: Hs 683; test: Potency index, ratio of EX-527 IC50 to test compound IC50 for human Hs683 cells; format: functional
[11] = system: Hs 683; test: Cytostatic activity against human Hs683 cells at 10 uM after 72 hrs by quantitative videomicroscopy relative to control; format: functional
In short: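 Cells were grown in 25 cm2 flasks, and phase-contrast images were recorded every 4 min over 72 h, in triplicate. Global growth is cell count on the last image divided by cell count on the first, at 24, 48 and 72 h. The GGR index is treated GG divided by control GG.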

[12] = system: Hs 683; test: Inhibition of spheroid forming capacity of human Hs683 cells assessed as decrease in surface area of tumor spheroids at 5 to 10 uM treated for 24 hrs measured after 96 hrs by bright field microscopic method; format: functional, cell-based
In short: (§3)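 Spheroids formed from 1 × 10^3 cells in 25 μL. Cells were pretreated 24 h with compound then left untreated 96 h, or untreated spheroids were cultured 96 h with compound. Surface measured from bright-field images; volume in voxels from 3D plots after image segmentation. Mean ± SD of three independent experiments.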

[13] = system: SNB-19; test: Growth inhibition of human SNB19 cells after 48 hrs by SRB assay; format: functional; settings: SNB-19, 48 h
[14] = system: MDA-MB-468; test: Growth inhibition of human MDA-MB-468 cells after 48 hrs by SRB assay; format: functional; settings: MDA-MB-468, 48 h
[15] = system: Hs 683; test: Inhibition of spheroid forming capacity of human Hs683 cells assessed as decrease in volume of multicellular tumor spheroids at 5 to 10 uM treated for 24 hrs measured after 96 hrs by bright field microscopic method; format: functional, cell-based; in short: as §3
[16] = system: CCRF-CEM; test: Growth inhibition of human CCRF-CEM cells after 48 hrs by SRB assay; format: functional
[17] = system: Hs 683; test: Antiproliferative activity against human Hs683 cells transfected with SIRT1/2 siRNA at IC50 for MTT assay after 72 hrs by time-lapse videomicroscopy; format: functional, cell-based
[18] = target: Histone deacetylase 1 (Homo sapiens) (UniProt Q13547); test: Inhibition of His-tagged recombinant human HDAC1 expressed in baculovirus expression system at 0.1 to 100 uM using Fluor-de-Lys-SIRT1 as substrate after 15 mins by fluorescence assay
[19] = system: Hs 683; test: Induction of senescence in human Hs683 cells at 5 uM after 6 days by beta-galactosidase assay (reference value: 0.2%); format: functional
In short: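 Cells were kept 6 days in medium containing 5 μM compound or DMSO vehicle, then stained for senescence-associated β-galactosidase activity. Blue-stained cells were counted and expressed as a percentage of total cells counted. Two independent experiments.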

[20] = organism: Homo sapiens; test: Inhibition of HDAC isolated from human K562 cells at 0.1 to 100 uM using Fluor-de-Lys as substrate after 15 mins by fluorescence assay
[21] = system: HCT-116; test: Antiproliferative activity against human HCT116 cells expressing wild type p53 after 72 hrs by MTT assay; format: functional, cell-based; in short: as §2
[22] = Potency index, ratio of EX-527 IC50 to test compound IC50 for human U373 cells; format: functional, U-373MG ATCC
[23] = target: T1, NAD-dependent protein deacetylase sirtuin-1 (Homo sapiens); test: Inhibition of SIRT1 in human Hs683 cells assessed as increase of histone H4 acetylation at 2.5 uM after 8 hrs by Western blotting method relative to control; format: cell-based
[24] = system: SW1573/2R120; test: Antiproliferative activity against human SW1573/2R120 cells overexpressing ABCC1/LRP after 72 hrs by MTT assay; format: functional, cell-based; in short: as §2
[25] = system: HCT-116; test: Antiproliferative activity against p53 knock out human HCT116 cells after 72 hrs by MTT assay; format: functional, cell-based; in short: as §2
[26] = system: U-373MG ATCC; test: Cell cycle arrest in human U373 cells assessed as accumulation at G1 phase at IC50 after 24 to 48 hrs by propidium iodide staining-based flow cytometry; format: functional; in short: as §1

Sequence of Histone deacetylase 1 (Homo sapiens) (Q13547 whole entry): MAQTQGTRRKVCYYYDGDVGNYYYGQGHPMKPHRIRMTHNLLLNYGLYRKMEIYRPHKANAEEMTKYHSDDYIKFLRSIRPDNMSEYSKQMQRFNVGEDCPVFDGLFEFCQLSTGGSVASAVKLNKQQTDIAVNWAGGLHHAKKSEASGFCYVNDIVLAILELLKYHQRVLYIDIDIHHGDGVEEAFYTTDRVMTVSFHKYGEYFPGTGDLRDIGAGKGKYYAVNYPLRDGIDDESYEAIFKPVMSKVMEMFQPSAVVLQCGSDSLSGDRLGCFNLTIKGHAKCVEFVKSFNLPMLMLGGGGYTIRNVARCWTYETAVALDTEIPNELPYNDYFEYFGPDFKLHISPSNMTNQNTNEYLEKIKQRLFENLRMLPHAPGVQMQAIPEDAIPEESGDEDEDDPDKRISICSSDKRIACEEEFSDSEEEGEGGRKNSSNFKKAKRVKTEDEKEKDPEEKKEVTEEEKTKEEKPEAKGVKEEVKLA

For `CC(C)(C)OC(=O)Nc1ccc2c(c1)C(NC(=O)Nc1cccc(C#N)c1)CC(C)(C)O2` (stereo unspecified), the GI50 [1] was 6.61 µM, the Activity [2] was “Active” and the inhibition [3] was “Dose-dependent effect”. The GI50 [4] was 4.17 µM, the fold change (FC) [5] was 1.3 and the “Ratio IC50” value [6] was 6 - 14. For the same compound, the GI50 [7] was 871 nM, the Activity [8] was “Active” and the GI50 [9] was 6.17 µM. The “Ratio IC50” value [10] was 20, the Activity [11] was “>=50%” and the inhibition [12] was “Active”. For the same compound, the GI50 [13] was 3.72 µM, the GI50 [14] was 269 nM and the inhibition [15] was “Active”. For the same compound, the GI50 [16] was 3.31 µM, the Activity [17] was “Active” and the inhibition [18] was “inactive”. For the same compound, the Activity [19] was 0.5%, the inhibition [20] was “inactive” and the Activity [21] was “Active”. For the same compound, the “Ratio IC50” value [22] was 20, the fold change (FC) [23] was 1.9 and the Activity [24] was “Active”. The Activity [25] was “Active” and the Activity [26] was “Active”.
